{"source": "paper PMC8210434", "about": "(ACS Omega, 2021)", "key": {"[1]": {"tested_on": "rats", "assay": "Non-GLP 7-day acute rat toxicity study", "assay_type": "in vivo, Sprague Dawley rats", "how_it_was_run": "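Rats received test compound daily for 7 days (non-GLP) at 200, 400 and 800 mg/kg/day, alongside a vehicle group. Endpoints were adverse events, laboratory abnormalities, salivary discharge scored 1 h after dosing, and gross anatomy of kidneys, hearts and livers compared with vehicle.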"}, "[2]": {"assay": "Liver microsome stability assay, human", "assay_type": "in vitro ADME", "settings": "liver microsomes, pH 7.4"}, "[3]": {"assay": "Plasma protein binding by equilibrium dialysis, human", "assay_type": "in vitro ADME", "settings": "pH 7.4"}, "[4]": {"tested_on": "monkeys", "settings": "39 weeks of chronic dosing; cited from earlier work"}, "[5]": {"biological_target": "CYP2C19 (Homo sapiens, UniProt P33261)", "sequence (P33261 whole entry)": "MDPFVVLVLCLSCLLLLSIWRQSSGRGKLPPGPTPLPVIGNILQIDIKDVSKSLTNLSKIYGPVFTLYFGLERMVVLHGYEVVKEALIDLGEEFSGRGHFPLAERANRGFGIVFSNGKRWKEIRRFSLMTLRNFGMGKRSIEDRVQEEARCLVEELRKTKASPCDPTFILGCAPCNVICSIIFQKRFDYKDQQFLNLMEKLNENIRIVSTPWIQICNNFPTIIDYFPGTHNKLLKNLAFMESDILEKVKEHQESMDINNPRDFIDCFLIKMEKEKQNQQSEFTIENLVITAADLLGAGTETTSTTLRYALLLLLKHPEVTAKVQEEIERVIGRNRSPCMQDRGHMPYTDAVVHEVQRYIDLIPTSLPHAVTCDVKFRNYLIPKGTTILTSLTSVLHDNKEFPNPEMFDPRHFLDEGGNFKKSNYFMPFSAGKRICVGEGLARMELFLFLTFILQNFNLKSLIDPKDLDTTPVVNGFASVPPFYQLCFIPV", "assay": "CYP inhibition assay, CYP2C19", "assay_type": "in vitro ADME"}, "[6]": {"biological_target": "CYP3A4 (Homo sapiens, UniProt P08684)", "sequence (P08684 whole entry)": "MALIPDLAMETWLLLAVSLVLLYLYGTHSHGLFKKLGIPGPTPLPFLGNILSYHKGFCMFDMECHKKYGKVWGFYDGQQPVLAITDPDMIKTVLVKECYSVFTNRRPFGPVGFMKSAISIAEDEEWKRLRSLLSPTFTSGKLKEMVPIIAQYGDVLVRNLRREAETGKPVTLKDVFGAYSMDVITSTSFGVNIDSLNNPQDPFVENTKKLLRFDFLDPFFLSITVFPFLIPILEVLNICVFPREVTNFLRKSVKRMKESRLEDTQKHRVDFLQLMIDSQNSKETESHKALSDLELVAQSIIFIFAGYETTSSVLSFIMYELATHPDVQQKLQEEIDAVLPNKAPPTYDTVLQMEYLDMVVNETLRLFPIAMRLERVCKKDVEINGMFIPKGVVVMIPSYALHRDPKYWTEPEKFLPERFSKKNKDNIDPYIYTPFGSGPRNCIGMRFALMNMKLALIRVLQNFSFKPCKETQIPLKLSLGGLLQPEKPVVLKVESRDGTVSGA", "assay": "CYP inhibition assay, CYP3A4", "assay_type": "in vitro ADME"}, "[7]": {"tested_on": "AT2R", "settings": "read-out: IC50 measured via a radiolabeled ligand-binding assay; cited from earlier work"}, "[8]": {"assay": "Liver microsome stability assay, rat", "assay_type": "in vitro ADME", "settings": "liver microsomes, pH 7.4"}, "[9]": {"biological_target": "CYP2C9 (Homo sapiens, UniProt P11712)", "sequence (P11712 whole entry)": "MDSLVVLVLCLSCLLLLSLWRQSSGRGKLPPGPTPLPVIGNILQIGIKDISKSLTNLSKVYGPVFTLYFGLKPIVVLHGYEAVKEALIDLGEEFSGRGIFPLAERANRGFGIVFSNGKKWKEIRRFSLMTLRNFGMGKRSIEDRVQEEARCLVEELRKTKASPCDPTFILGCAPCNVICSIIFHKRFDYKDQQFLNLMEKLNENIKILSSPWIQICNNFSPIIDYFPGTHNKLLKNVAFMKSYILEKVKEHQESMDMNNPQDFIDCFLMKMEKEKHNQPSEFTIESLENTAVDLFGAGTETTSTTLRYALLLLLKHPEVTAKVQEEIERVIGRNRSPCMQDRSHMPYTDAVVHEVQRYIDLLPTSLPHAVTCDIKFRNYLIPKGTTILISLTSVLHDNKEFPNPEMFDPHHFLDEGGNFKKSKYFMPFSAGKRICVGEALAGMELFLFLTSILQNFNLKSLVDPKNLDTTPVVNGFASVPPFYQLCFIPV", "assay": "CYP inhibition assay, CYP2C9", "assay_type": "in vitro ADME"}, "[10]": {"assay": "Caco-2 cell permeability assay", "assay_type": "in vitro ADME", "settings": "human, Caco-2, pH 7.4"}, "[11]": {"assay": "Plasma protein binding by equilibrium dialysis, rat", "assay_type": "in vitro ADME", "settings": "pH 7.4"}, "[12]": {"tested_on": "NG108-15 cells", "assay": "NG108-15 neurite outgrowth assay", "assay_type": "cell-based", "settings": "1 μM compound, 0.1 μM angiotensin II, three days"}, "[13]": {"biological_target": "CYP2D6 (Homo sapiens, UniProt P10635)", "sequence (P10635 whole entry)": "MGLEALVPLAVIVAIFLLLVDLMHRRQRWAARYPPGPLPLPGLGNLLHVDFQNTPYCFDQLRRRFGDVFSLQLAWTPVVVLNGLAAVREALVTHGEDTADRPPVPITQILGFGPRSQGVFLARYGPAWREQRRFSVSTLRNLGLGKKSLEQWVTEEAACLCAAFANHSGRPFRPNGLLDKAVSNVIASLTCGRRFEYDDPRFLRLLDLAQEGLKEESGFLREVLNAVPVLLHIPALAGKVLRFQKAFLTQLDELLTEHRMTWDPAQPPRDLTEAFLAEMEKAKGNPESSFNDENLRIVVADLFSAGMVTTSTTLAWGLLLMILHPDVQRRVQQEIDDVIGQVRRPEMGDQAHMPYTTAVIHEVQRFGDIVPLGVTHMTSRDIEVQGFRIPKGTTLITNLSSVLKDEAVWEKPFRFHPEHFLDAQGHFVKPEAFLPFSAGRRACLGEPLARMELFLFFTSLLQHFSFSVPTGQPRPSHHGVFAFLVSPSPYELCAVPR", "assay": "CYP inhibition assay, CYP2D6", "assay_type": "in vitro ADME"}, "[14]": {"assay": "In vivo pharmacokinetic study in rats", "settings": "male, Sprague Dawley, rat, plasma"}, "[15]": {"biological_target": "hERG channel (Homo sapiens, UniProt Q12809)", "sequence (Q12809 whole entry)": "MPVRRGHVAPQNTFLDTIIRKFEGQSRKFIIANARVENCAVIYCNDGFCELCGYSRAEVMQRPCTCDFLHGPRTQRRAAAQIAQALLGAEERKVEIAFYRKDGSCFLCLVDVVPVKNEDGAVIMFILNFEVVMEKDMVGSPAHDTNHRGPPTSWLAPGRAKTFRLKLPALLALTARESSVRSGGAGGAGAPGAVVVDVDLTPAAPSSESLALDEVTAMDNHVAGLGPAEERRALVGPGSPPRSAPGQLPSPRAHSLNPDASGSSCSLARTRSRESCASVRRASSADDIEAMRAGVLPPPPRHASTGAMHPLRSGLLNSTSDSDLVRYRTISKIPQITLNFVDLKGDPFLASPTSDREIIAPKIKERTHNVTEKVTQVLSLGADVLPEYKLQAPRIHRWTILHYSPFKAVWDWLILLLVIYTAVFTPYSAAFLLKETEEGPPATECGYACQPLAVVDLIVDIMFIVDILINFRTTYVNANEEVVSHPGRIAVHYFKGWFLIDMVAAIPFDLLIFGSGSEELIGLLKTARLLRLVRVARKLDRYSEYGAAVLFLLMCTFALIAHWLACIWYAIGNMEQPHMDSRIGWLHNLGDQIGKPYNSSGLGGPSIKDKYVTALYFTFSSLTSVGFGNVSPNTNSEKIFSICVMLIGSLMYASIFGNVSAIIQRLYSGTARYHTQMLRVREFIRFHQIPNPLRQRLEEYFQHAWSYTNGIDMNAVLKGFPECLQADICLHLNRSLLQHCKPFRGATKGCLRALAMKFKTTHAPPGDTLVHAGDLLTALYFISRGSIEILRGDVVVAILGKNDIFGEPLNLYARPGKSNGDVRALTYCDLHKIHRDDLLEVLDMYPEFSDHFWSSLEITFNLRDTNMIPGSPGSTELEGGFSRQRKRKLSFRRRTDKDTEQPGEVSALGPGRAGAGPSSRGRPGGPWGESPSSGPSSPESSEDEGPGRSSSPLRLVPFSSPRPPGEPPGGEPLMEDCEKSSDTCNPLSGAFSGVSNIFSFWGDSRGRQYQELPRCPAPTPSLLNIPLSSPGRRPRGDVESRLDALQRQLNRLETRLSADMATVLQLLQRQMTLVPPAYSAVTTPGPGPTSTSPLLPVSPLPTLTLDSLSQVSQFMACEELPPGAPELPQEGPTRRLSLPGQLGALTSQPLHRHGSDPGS", "assay": "hERG patch clamp assay", "assay_type": "cell-based"}, "[16]": {"tested_on": "CCI rats", "assay": "Chronic constriction injury", "assay_type": "in vivo, Sprague–Dawley rats", "settings": "orally dosed"}, "[17]": {"biological_target": "T1, CYP2C8 (Homo sapiens, UniProt P10632)", "T1 sequence (P10632 1-490)": "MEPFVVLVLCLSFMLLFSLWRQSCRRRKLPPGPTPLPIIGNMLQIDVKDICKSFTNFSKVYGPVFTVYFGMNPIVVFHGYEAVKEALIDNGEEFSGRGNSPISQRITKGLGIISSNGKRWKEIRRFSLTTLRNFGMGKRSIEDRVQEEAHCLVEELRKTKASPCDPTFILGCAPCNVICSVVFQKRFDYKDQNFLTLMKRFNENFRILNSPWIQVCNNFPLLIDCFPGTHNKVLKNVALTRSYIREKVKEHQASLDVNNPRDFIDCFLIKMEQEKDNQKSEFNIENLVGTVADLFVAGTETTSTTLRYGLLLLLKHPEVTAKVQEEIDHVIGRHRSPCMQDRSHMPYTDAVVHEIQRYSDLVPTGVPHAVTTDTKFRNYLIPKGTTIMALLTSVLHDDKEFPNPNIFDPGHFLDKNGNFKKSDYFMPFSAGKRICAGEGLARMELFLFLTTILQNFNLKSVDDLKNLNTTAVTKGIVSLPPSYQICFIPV", "assay": "CYP inhibition assay, CYP2C8", "assay_type": "in vitro ADME"}, "[18]": {"biological_target": "T2, CYP1A2 (Homo sapiens, UniProt P05177)", "T2 sequence (P05177 1-516)": "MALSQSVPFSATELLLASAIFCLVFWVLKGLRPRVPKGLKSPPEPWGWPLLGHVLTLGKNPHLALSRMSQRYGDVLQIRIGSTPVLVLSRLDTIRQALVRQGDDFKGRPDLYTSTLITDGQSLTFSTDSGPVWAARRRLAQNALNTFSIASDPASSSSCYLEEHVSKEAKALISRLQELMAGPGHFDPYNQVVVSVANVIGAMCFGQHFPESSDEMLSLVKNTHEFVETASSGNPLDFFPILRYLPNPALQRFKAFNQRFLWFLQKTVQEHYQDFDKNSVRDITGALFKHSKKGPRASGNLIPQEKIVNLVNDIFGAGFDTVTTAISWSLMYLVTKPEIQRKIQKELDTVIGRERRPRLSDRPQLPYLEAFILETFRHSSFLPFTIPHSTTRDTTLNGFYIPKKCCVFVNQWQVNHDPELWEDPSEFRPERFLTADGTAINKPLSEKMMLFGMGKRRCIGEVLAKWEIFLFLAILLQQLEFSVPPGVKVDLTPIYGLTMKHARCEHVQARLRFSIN", "assay": "CYP inhibition assay, CYP1A2", "assay_type": "in vitro ADME"}, "[19]": {"assay": "Human hepatocytes metabolic stability assay", "assay_type": "in vitro ADME", "settings": "cryopreserved hepatocytes"}, "[20]": {"biological_target": "T3, human AT1R (Homo sapiens, UniProt P30556)", "T3 sequence (P30556 1-359)": "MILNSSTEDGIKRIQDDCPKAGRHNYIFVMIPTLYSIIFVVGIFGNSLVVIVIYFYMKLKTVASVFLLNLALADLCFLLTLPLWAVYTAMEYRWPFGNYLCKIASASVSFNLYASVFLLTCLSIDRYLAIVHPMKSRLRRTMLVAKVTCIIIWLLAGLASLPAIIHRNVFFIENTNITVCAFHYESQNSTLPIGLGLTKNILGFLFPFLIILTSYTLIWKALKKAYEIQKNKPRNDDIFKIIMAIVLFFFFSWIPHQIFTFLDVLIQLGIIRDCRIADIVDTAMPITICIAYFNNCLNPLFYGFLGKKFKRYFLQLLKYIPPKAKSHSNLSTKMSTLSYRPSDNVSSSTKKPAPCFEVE", "assay": "AT1R competitive binding assay", "settings": "10 μM"}}, "data": [{"smiles": "COc1ccc2c(c1OCc1ccccc1)C[C@@H](C(=O)O)N(C(=O)C(c1ccccc1)c1ccccc1)C2", "note": "[EMA401]", "values": [{"measurement": "salivary discharge", "setting": "[1]; rat, 200, 400, and 800 mg/kg/day, 1 h after dosage", "result": "in high-, medium-, and low-dose groups"}, {"measurement": "gross anatomy vs vehicle group", "setting": "[1]; rat, 7 days, kidneys, hearts, livers", "result": "no distinguishable gross anatomy differences"}, {"measurement": "tolerability", "setting": "[1]; rat, oral gavage, 200, 400, and 800 mg/kg/day for 7 days", "result": "well tolerated with no serious adverse events or significant laboratory abnormalities"}, {"measurement": "CLint scaled at 1 μM", "setting": "[2]", "result": "25 ± 1.1", "unit": "mL/min/kg"}, {"measurement": "fraction unbound at 6 h, 1 μM", "setting": "[3]", "result": "< 0.001"}, {"measurement": "toxicity finding after chronic dosing", "setting": "[4]", "result": "hepatotoxicity in monkeys"}, {"measurement": "IC50", "setting": "[5]", "result": "> 50", "unit": "µM"}, {"measurement": "IC50", "setting": "[6]", "result": "> 50", "unit": "µM"}, {"measurement": "IC50", "setting": "[7]", "result": "[…]"}, {"measurement": "CLint scaled at 1 μM", "setting": "[8]", "result": "25.9 ± 1", "unit": "mL/min/kg"}, {"measurement": "IC50", "setting": "[9]", "result": 7.4, "unit": "µM"}, {"measurement": "Papp A→B at 90 min, 10 µM", "setting": "[10]", "result": "3.3 ± 0.3", "unit": "×10⁻⁶ cm/s"}, {"measurement": "Papp B→A at 90 min, 10 µM", "setting": "[10]", "result": 24.5, "unit": "×10⁻⁶ cm/s"}, {"measurement": "fraction unbound at 6 h, 1 μM", "setting": "[11]", "result": "< 0.001"}, {"measurement": "effect on neurite outgrowth induced by angiotensin II", "setting": "[12]", "result": "abolished neurite outgrowth induced by angiotensin II"}, {"measurement": "IC50", "setting": "[13]", "result": "> 50", "unit": "µM"}, {"measurement": "clearance", "setting": "[14]; iv, 1 mg/kg", "result": "14 ± 1", "unit": "mL/min/kg"}, {"measurement": "half-life", "setting": "[14]; iv, 1 mg/kg", "result": "1.6 ± 0.3", "unit": "h"}, {"measurement": "AUC(0-t)", "setting": "[14]; po, 10 mg/kg", "result": "1470 ± 709", "unit": "ng·h/mL"}, {"measurement": "Cmax", "setting": "[14]; po, 10 mg/kg", "result": "470 ± 197", "unit": "ng/mL"}, {"measurement": "bioavailability", "setting": "[14]; po, 10 mg/kg", "result": "12 ± 6", "unit": "%"}, {"measurement": "IC50", "setting": "[15]", "result": "> 10", "unit": "µM"}, {"measurement": "hERG potassium channel activity", "setting": "[15]; concentrations up to 10 μM", "result": "no hERG potassium channel activity"}, {"measurement": "paw withdrawal threshold responsive to tactile stimulation (von Frey)", "setting": "[16]", "result": "significantly increased paw withdrawal threshold"}, {"measurement": "IC50", "setting": "[17]", "result": 20, "unit": "µM"}, {"measurement": "IC50", "setting": "[18]", "result": "> 50", "unit": "µM"}, {"measurement": "CLint scaled at 1 μM", "setting": "[19]", "result": 66, "unit": "mL/min/kg"}]}, {"smiles": "CC(C)C[C@H](CN)CC(=O)O", "note": "[pregabalin]", "values": [{"measurement": "paw withdrawal threshold responsive to tactile stimulation (von Frey)", "setting": "[16]", "result": "significantly increased paw withdrawal threshold"}]}, {"smiles": "COc1ccc2c(c1OCc1ccc(OC(F)(F)F)cc1)C[C@@H](C(=O)O)N(c1nc3ccc(F)cc3o1)C2", "note": "[Compound 28]", "values": [{"measurement": "hAT1R antagonistic activity at the highest tested concentration", "setting": "[20]", "result": "none of them showed any hAT1R antagonistic activity"}]}]}
